Measured values from ChEMBL document CHEMBL5537213, “Cytotoxicity of phosphoramidate, bis-amidate and cycloSal prodrug metabolites against tumour and normal cells” (RSC Med Chem, 2024).
The source made the active and inactive calls. The rule behind the calls is not given here.

Experiments:
BXPC-3 [1] = assay: Cytotoxicity against human BXPC-3 cells assessed as reduction in cell viability at 128 uM incubated for 72 hrs by CyQUANT assay relative to control; assay type: functional
How it was run: (§1)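 BxPC3 (5 × 10^3/well) or primary astrocytes (3 × 10^3/well) were dosed 24 h after plating, in supplemented DMEM with 0.1% DMSO final, for 72 h. Stained 1 h at 37 °C with CyQUANT Direct nucleic acid stain plus background suppressor in HBSS. Whole-well fluorescence imaged (Ex 488/Em 520 nm) and normalised to control. ≥3 experiments, ≥4 replicates.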

GL261 [2] = assay: Antiproliferative activity against mouse GL261 cells transfected with luciferase gene assessed as reduction in ATP release at 128 uM incubated for 72 hrs in presence of D-luciferin by luminescence based SpectraMax M5 microplate reader analysis; assay type: functional; parameters: scale not given: the % may be the effect or the level left
How it was run: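 Luciferase-expressing GL261 cells were seeded at 3 × 10^3/well, then dosed 24 h later for 72 h in supplemented DMEM with 0.1% DMSO final. Medium was replaced with D-luciferin (150 µg/mL in complete medium) for 15 min at 37 °C, and luminescence was read on a plate reader and normalised to control. ≥3 experiments, ≥4 replicates.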

Astrocyte [3] = assay: Cytotoxicity against mouse astrocyte cells assessed as reduction in cell viability at 128 uM incubated for 72 hrs by CyQUANT assay; assay type: toxicity, cell-based; how it was run: as §1
BXPC-3 [4] = assay: Antiproliferative activity against human BXPC-3 cells assessed as reduction in cell index at 128 uM incubated for 72 hrs by xCELLigence real time cell analyser method relative to control; assay type: functional; parameters: scale not given: the % may be the effect or the level left
How it was run: (§2)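 Real-time impedance: cells seeded on E16 plates (BxPC3 5 × 10^3/well; GL261-Luc and primary astrocytes 3 × 10^3/well), treated after 24 h in DMEM/10% FBS with 0.1% DMSO final. Cell index read hourly for 72 h and normalised to control (100% viability). At least three independent experiments, duplicates each; mean ± S.D.; ANOVA with Dunnett's test.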

Astrocyte [5] = assay: Cytotoxicity against mouse astrocyte cells assessed as reduction in cell index at 128 uM incubated for 72 hrs by xCELLigence real time cell analyser method relative to control; assay type: toxicity, cell-based; parameters: scale not given: the % may be the effect or the level left; how it was run: as §2
Astrocyte [6] = assay: Cytotoxicity against mouse astrocyte cells assessed as reduction in cell index at 128 uM measured after 4 hrs by xCELLigence real time cell analyser method; assay type: toxicity, cell-based; how it was run: as §2
BXPC-3 [7] = assay: Induction of apoptosis in human BXPC-3 cells assessed as fold increase in caspase 3/7 activation at 128 uM incubated for 72 hrs by laser scanning imaging analysis; assay type: functional
How it was run: (§3)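 BxPC3 (5 × 10^3/well) or GL261-Luc (3 × 10^3/well) were dosed 24 h after seeding for 72 h (0.1% DMSO final). CellEvent caspase-3/7 reagent was added for 1 h at 37 °C and whole-well fluorescence imaged (Ex 488/Em 520 nm). Cells were then fixed, permeabilised, blocked and stained with CellTag 700 (Ex 685/Em 720 nm) for cell number. Signal per cell is given as fold over control. ≥3 experiments, ≥4 replicates.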

BXPC-3 [8] = assay: Cytotoxicity against human BXPC-3 cells assessed as reduction in cell viability at 256 uM incubated for 72 hrs by CyQUANT assay; assay type: functional, cell-based
How it was run: (§4)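 BxPC3 (5 × 10^3/well) or primary C57BL/6 male mouse astrocytes (>90% GFAP-positive; 3 × 10^3/well) treated 24 h after plating for 72 h, 0.1% DMSO final. Stained 1 h at 37 °C with CyQUANT Direct nucleic acid stain plus background suppressor in HBSS; whole-well fluorescence imaged (Ex 488/Em 520 nm), normalised to control. At least three experiments, at least four replicates each.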

GL261 [9] = assay: Antiproliferative activity against mouse GL261 cells transfected with luciferase gene assessed as reduction in ATP release at 256 uM incubated for 72 hrs in presence of D-luciferin by luminescence based SpectraMax M5 microplate reader analysis; assay type: functional, cell-based
How it was run: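 Luciferase-expressing GL261-Luc seeded at 3 × 10^3/well in DMEM with 10% FBS; 24 h later exposed to compounds with 0.1% DMSO final for 72 h. Medium replaced by D-luciferin 150 μg mL-1 in complete medium, 15 min at 37 °C; luminescence read on plate reader, normalised to control. At least three experiments, at least four replicates each.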

Astrocyte [10] = assay: Cytotoxicity against mouse astrocyte cells assessed as reduction in cell viability at 256 uM incubated for 72 hrs by CyQUANT assay; assay type: toxicity, cell-based; how it was run: as §4
BXPC-3 [11] = assay: Antiproliferative activity against human BXPC-3 cells assessed as reduction in cell index at 256 uM incubated for 72 hrs by xCELLigence real time cell analyser method; assay type: functional, cell-based
How it was run: (§5)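 Cells seeded on E16 xCELLigence plates (BxPC3 5 × 10^3/well; GL261-Luc and primary astrocytes 3 × 10^3/well), treated after 24 h in supplemented DMEM with 0.1% DMSO final. Impedance cell index read hourly for 72 h, normalised to control (100% viability). At least three independent experiments, two replicates each; ANOVA with Dunnett's test.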

GL261 [12] = assay: Antiproliferative activity against mouse GL261 cells transfected with luciferase gene assessed as reduction in cell index at 256 uM incubated for 72 hrs by xCELLigence real time cell analyser method; assay type: functional, cell-based; how it was run: as §5
Astrocyte [13] = assay: Cytotoxicity against mouse astrocyte cells assessed as reduction in cell index at 256 uM incubated for 72 hrs by xCELLigence real time cell analyser method relative to control; assay type: toxicity, cell-based; parameters: scale not given: the % may be the effect or the level left; how it was run: as §5
BXPC-3 [14] = assay: Induction of apoptosis in human BXPC-3 cells assessed as increase in caspase 3/7 activation at 256 uM incubated for 72 hrs by laser scanning imaging analysis; assay type: functional, cell-based
How it was run: (§6)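 BxPC3 (5 × 10^3/well) or GL261-Luc (3 × 10^3/well) exposed 24 h post-plating for 72 h, 0.1% DMSO final. CellEvent caspase-3/7 green reagent 1 h at 37 °C; whole-well fluorescence imaged (Ex 488/Em 520 nm). Cells then fixed, permeabilised, blocked and stained with CellTag 700 (Ex 685/Em 720 nm); caspase signal normalised to cell number, expressed as fold over control. At least three experiments, at least four replicates each.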

GL261 [15] = assay: Induction of apoptosis in mouse GL261 cells transfected with luciferase gene assessed as increase in caspase 3/7 activation at 256 uM incubated for 72 hrs by laser scanning imaging analysis; assay type: functional, cell-based; how it was run: as §6
GL261 [16] = assay: Induction of apoptosis in mouse GL261 cells transfected with luciferase gene assessed as fold increase in caspase 3/7 activation at 128 uM incubated for 72 hrs by laser scanning imaging analysis; assay type: functional; how it was run: as §6
BXPC-3 [17] = assay: Cytotoxicity against human BXPC-3 cells assessed as reduction in cell viability at 128 uM incubated for 72 hrs by CyQUANT assay; assay type: functional, cell-based; how it was run: as §1
BXPC-3 [18] = assay: Antiproliferative activity against human BXPC-3 cells assessed as reduction in cell index at 128 uM incubated for 72 hrs by xCELLigence real time cell analyser method; assay type: functional, cell-based; how it was run: as §2
GL261 [19] = assay: Antiproliferative activity against mouse GL261 cells transfected with luciferase gene assessed as reduction in cell index at 128 uM incubated for 72 hrs by xCELLigence real time cell analyser method; assay type: functional, cell-based; how it was run: as §2
BXPC-3 [20] = assay: Induction of apoptosis in human BXPC-3 cells assessed as increase in caspase 3/7 activation at 128 uM incubated for 72 hrs by laser scanning imaging analysis; assay type: functional, cell-based; how it was run: as §3
GL261 [21] = assay: Induction of apoptosis in mouse GL261 cells transfected with luciferase gene assessed as increase in caspase 3/7 activation at 128 uM incubated for 72 hrs by laser scanning imaging analysis; assay type: functional, cell-based; how it was run: as §3

Structure (SMILES) | Activity (BXPC-3 [1]) [%] | Activity (GL261 [2]) | Activity (Astrocyte [3]) [%] | Activity (BXPC-3 [4]) [%] | Activity (Astrocyte [5]) [%] | Activity (Astrocyte [6]) | fold change (FC) (BXPC-3 [7]) | Activity (BXPC-3 [8]) | Activity (GL261 [9]) | Activity (Astrocyte [10]) [%] | Activity (BXPC-3 [11]) | Activity (GL261 [12]) | Activity (Astrocyte [13]) [%] | Activity (BXPC-3 [14]) | Activity (GL261 [15]) | Activity (BXPC-3 [17]) | Activity (BXPC-3 [18]) | Activity (GL261 [19]) | Activity (BXPC-3 [20]) | Activity (GL261 [21]) | also measured
Oc1ccc2ccccc2c1 [BETANAPHTHOL] | 90 | 39% | 29 | 94 | 46 | Toxic | 8.1 | – | – | – | – | – | – | – | – | – | – | – | – | – | –
C[C@H](N)C(=O)OCc1ccccc1 | – | – | – | – | – | – | – | inactive | inactive | 8 | inactive | inactive | 11 | inactive | inactive | – | – | – | – | – | –
CC(C)OC(=O)[C@H](C)N | – | – | – | – | – | – | – | inactive | inactive | 12 | inactive | inactive | 11 | inactive | inactive | – | – | – | – | – | –
Oc1cccc2ccccc12 [1-NAPHTHOL] | 53 | 53% | 29 | 51 | – | Toxic | 2.2 | – | – | – | – | – | – | – | – | – | – | – | – | – | fold change (FC) (GL261 [16]): 2
OCc1ccccc1O [SALICYL ALCOHOL] | – | inactive | 22 | – | 11 | – | – | – | – | – | – | – | – | – | – | inactive | inactive | inactive | inactive | inactive | –
Oc1ccccc1 [PHENOL] | – | inactive | 8 | – | 11 | – | – | – | – | – | – | – | – | – | – | inactive | inactive | inactive | inactive | inactive | –
